Experimental data as given in ChEMBL document CHEMBL5357041, “Discovery of novel β-elemene hybrids with hydrogen sulfide-releasing moiety possessing cardiovascular protective activity for the treatment of atherosclerosis” (RSC Med Chem, 2024).
In brackets after ≈: the same amount, converted by molar mass. Activity calls are given as the source filed them. The rule behind the calls is not given here.

Experiments:
[1] = Cytotoxicity against mouse BMDM cells assessed as cell viability at 50 uM incubated for 24 hrs by MTT assay; type: toxicity, cell-based; conditions: BMDM cells (bone marrow-derived macrophages), read-out: Activity
Procedure, shortened: (§1)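 Primary bone marrow macrophages taken from 6-week-old male C57 mice and cultured 6–7 days before use. Compounds dosed for 24 h, then MTT added for 4 h and formazan dissolved in DMSO; absorbance read at 570 nm. Triplicate wells; medium-only and untreated-cell controls; mean ± SD, n = 4.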

[2] = tested on: Thoracic aorta; assay: Vasodilation activity against KCl-induced Sprague-Dawley rat thoracic aorta vessels contraction at 20 uM; type: functional
Procedure, shortened: (§2)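 Aortic rings of about 2 mm from anesthetized SD rats mounted in Krebs solution at 37 °C under oxygen, preload 9.8 mN, equilibrated about 1 h. Rings contracted with 25 mM K⁺, then compound added cumulatively. Relaxation (%) = (maximum KCl tension − tension after compound)/(maximum KCl tension − preload). ADT-OH served as control; mean ± SD, n = 4.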

[3] = tested on: Thoracic aorta; assay: Vasodilation activity against KCl-induced Sprague-Dawley rat thoracic aorta vessels contraction at 10 uM; type: functional; procedure, shortened: as §2
[4] = tested on: Thoracic aorta; assay: Vasodilation activity against KCl-induced Sprague-Dawley rat thoracic aorta vessels contraction at 40 uM; type: functional; procedure, shortened: as §2
[5] = Cytotoxicity against mouse BMDM cells assessed as cell viability at 100 uM incubated for 24 hrs by MTT assay; type: toxicity, cell-based; conditions: BMDM cells (bone marrow-derived macrophages), read-out: Activity; procedure, shortened: as §1
[6] = tested on: Thoracic aorta; assay: Vasodilation activity against KCl-induced Sprague-Dawley rat thoracic aorta vessels contraction at 5 uM; type: functional; procedure, shortened: as §2
[7] = tested on: Thoracic aorta; assay: Vasodilation activity against KCl-induced Sprague-Dawley rat thoracic aorta vessels contraction at 1 uM; type: functional; procedure, shortened: as §2
[8] = tested on: Thoracic aorta; assay: Vasodilation activity against KCl-induced Sprague-Dawley rat thoracic aorta vessels contraction in presence of glyburide; type: functional, tissue-based
[9] = tested on: HUVEC; assay: Inhibition of H2O2-induced oxidative damage in HUVECs preincubated for 24 hrs followed by H2O2 addition and measured after 2 hrs by MTT method; type: functional, cell-based; conditions: Homo sapiens, time 26.0 hrs
Procedure, shortened: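 HUVECs were seeded and grown 24 h at 37 °C, 5% CO₂, then given compound (0.5, 5 or 20 μM) for 24 h. Control and model wells received serum-free medium instead. Model and treated wells were then exposed to 1 mM H₂O₂ for 2 h, followed by MTT for 4 h, DMSO, and absorbance at 570 nm. Trolox was the positive control; mean ± SD, n = 5.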

[10] = tested on: HUVEC; assay: Cytotoxicity against HUVECs at 0.5 to 200 uM incubated for 24 hrs by MTT assay; type: toxicity, cell-based; conditions: human, dose 0.5-200 µM
Procedure, shortened: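 HUVECs bought from ATCC; compounds given for 24 h, then MTT (5 mg/mL, 20 μL/well) added for 4 h. Formazan dissolved in DMSO and absorbance read at 570 nm. Medium-only and untreated-cell wells served as controls.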

[11] = Induction of H2S release in phosphate buffer at 100 uM measured upto 150 mins under L-cysteine stimulated condition by microplate reader analysis; conditions: 2.5 h
Procedure, shortened: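 Compound (100 μM) incubated with 1 mM L-cysteine in phosphate buffer at 37 °C, sampled at 0–150 min. Each sample quenched with zinc acetate and trichloroacetic acid, then N,N-dimethyl-p-phenylenediamine and FeCl₃ in HCl added. Absorbance read at 670 nm after 10 min; H₂S quantified against a NaHS standard curve (5–150 μM).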

[12] = Water solubility of the compound after 20 mins by HPLC analysis; type: physicochemical
Procedure, shortened: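 Compound suspended in 1 mL water at room temperature, sonicated 20 min and passed through a 0.22 μm filter. Filtrate analyzed by HPLC (MeCN/water 95:5, 1.0 mL/min, UV 254 nm) and quantified against a standard curve of 0.5–500 μg/mL in MeOH.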

[13] = tested on: RAW264.7; assay: Lipid lowering activity in ox-LDL stimulated mouse RAW264.7 cells at 50 uM by oil red O staining based microscopic analysis; type: functional, cell-based
Procedure, shortened: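 RAW 264.7 cells allowed to adhere 2 h, then exposed to ox-LDL (50 μg/mL) plus compound (50 μM) for 24 h. Cells fixed in 4% paraformaldehyde, stained with oil red O, rinsed in 60% isopropanol and counterstained with hematoxylin. Oil red O-positive area percentage quantified microscopically; ANOVA used.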

Row | Structure (SMILES) | viability at 24 h, 50 µM [1] | Activity [2] | Activity [3] | Activity [4] | viability at 24 h, 100 µM [5] | Activity [6] | Activity [7] | Activity [8] | inhibition [9] | Activity [10] | Activity [11] | solubility at 20 min [12] | Activity [13]
1 | C=C[C@]1(C)CC[C@@H](C(=C)COC(=O)CCCCC2CCSS2)C[C@H]1C(=C)C (some centres not stated) | 296% | 8.99% | 6.38% | 11.51% | 378% | -5.69% | -3.41% |  |  |  |  |  | 
2 | Oc1ccc(-c2cc(=S)ss2)cc1 |  | 61.69% | 42.24% | 75.01% |  | 5.39% | 3.08% | inactive | Active | Non-Toxic |  |  | 
3 | C=C[C@]1(C)CC[C@@H](C(=C)C)C[C@H]1C(=C)COC(=O)CCC(=O)OCCOc1ccc(-c2cc(=S)ss2)cc1 | 244% | 13.2% | 14.98% | 7.43% | 262% | -8.64% | 7.47% |  |  |  |  |  | 
4 | C=C[C@]1(C)CC[C@@H](C(=C)COC(=O)CCCCCC(=O)Oc2ccc(-c3cc(=S)ss3)cc2)C[C@H]1C(=C)C | 232% | 16.08% | 6.99% | 21.17% | 459% | 6.64% | -1.15% |  |  |  |  |  | 
5 | C=C[C@]1(C)CC[C@@H](C(=C)COC(=O)c2c(F)cccc2C(=O)OCCOc2ccc(-c3cc(=S)ss3)cc2)C[C@H]1C(=C)C | 193% | 51.85% | 38.87% | 61.41% | 347% | 25.08% | 18.12% | Active | Active | Non-Toxic | 100 µM | 40 µg/mL (≈ 62.6 µM) | Active
6 | C=C[C@]1(C)CC[C@@H](C(=C)C)C[C@H]1C(=C)COC(=O)CCCCC1CCSS1 (some centres not stated) | 157% | 24.52% | 20.75% | 17.27% | 336% | -2.4% | -19.8% |  |  |  |  |  | 
7 | C=C[C@]1(C)CC[C@@H](C(=C)C)C[C@H]1C(=C)COC(=O)C(NC(=O)CCC(=O)OCCOc1ccc(-c2cc(=S)ss2)cc1)C(C)CC (some centres not stated) | 269% | 7.93% | 6.75% | 13% | 272% | 2.75% | 0.64% |  |  |  |  |  | 
8 | C=C[C@]1(C)CC[C@@H](C(=C)COC(=O)CCCCCC(=O)Oc2ccc(-c3nc(=O)ss3)cc2)C[C@H]1C(=C)C | 323% | 7.08% | 2.38% | 8.22% | 391% | 4.76% | -0.4% |  |  |  |  |  | Active
9 | C=C[C@]1(C)CC[C@@H](C(=C)COCCCCCCOc2ccc(C(N)=S)cc2)C[C@H]1C(=C)C | 279% | 10.31% | 0.07% | 12.18% | 17.1% | 4.72% | 6.68% |  |  |  |  |  | 
10 | C=C[C@]1(C)CC[C@@H](C(=C)COC(=O)/C=C\C(=O)OCCOc2ccc(-c3cc(=S)ss3)cc2)C[C@H]1C(=C)C | 99% | 12.57% | 7.28% | 10.78% | 89.7% | 1.54% | -4.07% |  |  |  |  |  | 
11 | C=C[C@]1(C)CC[C@@H](C(=C)COCCCCCCCCOc2ccc(C(N)=S)cc2)C[C@H]1C(=C)C | 74.5% | 12.44% | 8.86% | 19.64% | 27.1% | 1.71% | -4.54% |  |  |  |  |  | Active
12 | C=C[C@]1(C)CC[C@@H](C(=C)COC(=O)CCCCCC(=O)Oc2ccc(C(N)=S)cc2)C[C@H]1C(=C)C | 177% | 4.19% | 2.67% | 6.38% | 219% | 4.53% | 1.2% |  |  |  |  |  | 
13 | O=C(O)CCCCC1CCSS1 (stereo not drawn) [LIPOIC ACID, ALPHA] |  |  |  |  |  |  |  |  |  |  | 20 µM |  | 
14 | C=C[C@]1(C)CC[C@@H](C(=C)COC(=O)C(NC(=O)CCCCC2CCSS2)C(C)CC)C[C@H]1C(=C)C (some centres not stated) | 208% | 1.21% | 2.19% | 14.47% | 268% | -8.16% | -5.9% |  |  |  |  |  | 
15 | C=C[C@]1(C)CC[C@@H](C(=C)C)C[C@H]1C(=C)COC(=O)C(NC(=O)CCCCC1CCSS1)C(C)CC (some centres not stated) | 672% | 5.16% | -3.6% | 14.67% | 882% | 2.78% | 1.1% |  |  |  |  |  | 
16 | C=C[C@]1(C)CC[C@@H](C(=C)COC(=O)CCC(=O)OCCOc2ccc(-c3nc(=O)ss3)cc2)C[C@H]1C(=C)C | 266% | 26.82% | 17.84% | 34.29% | 254% | 10.11% | -0.71% |  |  |  |  |  | Active
17 | C=C[C@]1(C)CC[C@@H](C(=C)CO)C[C@H]1C(=C)C | 275% | 27.81% | 5.63% | 53.06% | 281% | 4.63% | 0.09% |  | Active | Non-Toxic |  |  | 
18 | C=C[C@]1(C)CC[C@@H](C(=C)COC(=O)C(NC(=O)CCC(=O)OCCOc2ccc(-c3cc(=S)ss3)cc2)C(C)CC)C[C@H]1C(=C)C (some centres not stated) | 295% | 4.83% | -6.76% | 14.29% | 584% | 3.38% | 1.7% |  |  |  | 100 µM |  | 
19 | C=C[C@]1(C)CC[C@@H](C(=C)COC(=O)CCC(=O)OCCOc2ccc(-c3cc(=S)ss3)cc2)C[C@H]1C(=C)C | 264% | 12.67% | 11.63% | 12.14% | 349% | 6.87% | 1.27% |  |  |  | 100 µM |  | 
20 | C=C[C@]1(C)CC[C@@H](C(=C)COC(=O)c2ccccc2C(=O)OCCOc2ccc(-c3cc(=S)ss3)cc2)C[C@H]1C(=C)C | 349% | 17.46% | 17% | 28.25% | 454% | 10.01% | -2.99% |  | Active | Non-Toxic | 100 µM |  | Active
21 | C=C[C@]1(C)CC[C@@H](C(=C)COC(=O)CCCCCCC(=O)Oc2ccc(-c3cc(=S)ss3)cc2)C[C@H]1C(=C)C | 189% | 7.96% | 0.55% | 14.68% | 202% | 5.04% | 12.81% |  |  |  |  |  | 
22 | C=C[C@]1(C)CC[C@@H](C(=C)COCCCCOc2ccc(C(N)=S)cc2)C[C@H]1C(=C)C | 163% | 15.38% | 17.37% | 30.23% | 14.9% | 4.13% | 4.61% |  |  |  |  |  | 
23 | NC(=S)c1ccc(O)cc1 |  |  |  |  |  |  |  |  |  |  | 50 µM |  | 
